According to ChEMBL document CHEMBL4354866, “TREK Channel Family Activator with a Well-Defined Structure-Activation Relationship for Pain and Neurogenic Inflammation” (J Med Chem, 2020):
Residue numbers refer to the chain shown, from its start. Active and inactive are the calls of the source. The rule behind the calls is not given here.

What was measured:
[1] = molecular target: T1, Potassium channel subfamily K member 2 (Homo sapiens) (UniProt O95069); experiment: (§1) Activation of recombinant human TREK1 expressed in HEK293T cells assessed as increase in K+ current amplitude by whole cell voltage clamp electrophysiological analysis; assay type: cell-based
T1 sequence (whole entry): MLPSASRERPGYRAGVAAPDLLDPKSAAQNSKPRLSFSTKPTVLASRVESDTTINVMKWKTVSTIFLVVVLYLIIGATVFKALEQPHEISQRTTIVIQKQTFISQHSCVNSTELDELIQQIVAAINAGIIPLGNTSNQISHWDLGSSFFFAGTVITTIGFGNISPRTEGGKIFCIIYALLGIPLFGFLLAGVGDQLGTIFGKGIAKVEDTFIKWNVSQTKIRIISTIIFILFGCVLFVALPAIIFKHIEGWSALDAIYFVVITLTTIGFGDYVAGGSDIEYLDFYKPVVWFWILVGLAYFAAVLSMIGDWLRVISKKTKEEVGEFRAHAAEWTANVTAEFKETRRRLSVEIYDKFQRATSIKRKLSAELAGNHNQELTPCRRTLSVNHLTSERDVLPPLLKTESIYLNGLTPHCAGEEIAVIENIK
Summary of the method: (§2)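 Transiently transfected HEK-293T cells, whole-cell voltage clamp. Held at -60 mV, 500-ms ramp -120 to +60 mV. Pipette (mM) 140 KCl, 5 EGTA, 10 HEPES, pH 7.4; external 145 NaCl, 4 KCl, pH 7.3. Compound diluted from 10 mM DMSO stock and applied extracellularly. Current increase over control fitted to concentration–response curves for EC50.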

[2] = molecular target: T2, Potassium channel subfamily K member 2 (Homo sapiens, UniProt O95069); experiment: as §1; assay type: cell-based; summary of the method: as §2
T2 sequence (O95069 whole entry): T1 sequence (whole entry)

[3] = molecular target: T1, Potassium channel subfamily K member 2 (Homo sapiens); experiment: Activation of recombinant human TREK1 expressed in HEK293T cells assessed as change in single channel conductance by inside-out patch electrophysiological analysis; assay type: cell-based
Summary of the method: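 Inside-out patches from HEK-293T cells expressing human TREK-1 (pEGFP-N1), 10 μM compound. Conductance taken as first open-state amplitude over voltage at -60 or +60 mV.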

[4] = molecular target: Potassium channel subfamily K member 9 (Homo sapiens) (UniProt Q9NPC2); experiment: Activation of recombinant human TASK3 expressed in HEK293T cells assessed as increase in K+ current amplitude at 10 uM by whole cell voltage clamp electrophysiological analysis; assay type: cell-based
Chain of Potassium channel subfamily K member 9 (Homo sapiens) (Q9NPC2 whole entry): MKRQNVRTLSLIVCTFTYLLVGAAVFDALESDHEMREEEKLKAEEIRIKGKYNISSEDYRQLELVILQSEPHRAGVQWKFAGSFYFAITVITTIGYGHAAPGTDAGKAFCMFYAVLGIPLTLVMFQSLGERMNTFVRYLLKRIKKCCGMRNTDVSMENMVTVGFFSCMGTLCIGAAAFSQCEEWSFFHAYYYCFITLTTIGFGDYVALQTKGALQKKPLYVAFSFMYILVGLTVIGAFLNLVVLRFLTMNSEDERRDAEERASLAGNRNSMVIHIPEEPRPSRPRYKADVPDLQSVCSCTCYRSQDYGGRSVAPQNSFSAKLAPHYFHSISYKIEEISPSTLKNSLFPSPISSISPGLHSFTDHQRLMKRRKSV
Summary of the method: (§3)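 HEK-293T cells transiently transfected with the human K2P channel. Whole-cell clamp at -60 mV, 500-ms ramp -120 to +60 mV. Pipette 140 KCl (pH 7.4), external 145 NaCl/4 KCl (pH 7.3). Compound 10 μM, diluted from 10 mM DMSO stock into external solution.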

[5] = molecular target: T3, Potassium channel subfamily K member 13 (Homo sapiens) (UniProt Q9HB14); experiment: Activation of recombinant human THIK1 expressed in HEK293T cells assessed as increase in K+ current amplitude at 10 uM by whole cell voltage clamp electrophysiological analysis; assay type: cell-based; summary of the method: as §3
T3 sequence (whole entry): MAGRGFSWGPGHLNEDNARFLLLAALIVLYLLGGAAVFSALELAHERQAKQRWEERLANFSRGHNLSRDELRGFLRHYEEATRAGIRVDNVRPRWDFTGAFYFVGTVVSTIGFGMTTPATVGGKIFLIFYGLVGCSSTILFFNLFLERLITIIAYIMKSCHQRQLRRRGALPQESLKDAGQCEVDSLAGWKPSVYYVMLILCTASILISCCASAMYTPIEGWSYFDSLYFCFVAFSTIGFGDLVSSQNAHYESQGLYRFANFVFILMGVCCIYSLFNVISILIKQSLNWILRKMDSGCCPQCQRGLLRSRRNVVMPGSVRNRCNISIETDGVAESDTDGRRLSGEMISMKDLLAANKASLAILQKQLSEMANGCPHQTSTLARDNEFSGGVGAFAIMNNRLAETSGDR

[6] = test system: T4, Potassium channel subfamily K member 2 (Homo sapiens), O95069 [I158A]; experiment: Activation of recombinant human TREK1 I158A mutant expressed in HEK293T cells assessed as increase in K+ current amplitude by whole cell voltage clamp electrophysiological analysis; assay type: cell-based; summary of the method: as §2
T4 sequence (whole entry): T1 sequence (whole entry) with I158A

[7] = molecular target: Potassium channel subfamily K member 2 (Homo sapiens, UniProt O95069, F149A); experiment: Activation of recombinant human TREK1 F149A mutant expressed in HEK293T cells assessed as increase in K+ current amplitude by whole cell voltage clamp electrophysiological analysis; assay type: cell-based; summary of the method: as §2
Chain of Potassium channel subfamily K member 2 (Homo sapiens, UniProt O95069, F149A) (O95069 whole entry F149A): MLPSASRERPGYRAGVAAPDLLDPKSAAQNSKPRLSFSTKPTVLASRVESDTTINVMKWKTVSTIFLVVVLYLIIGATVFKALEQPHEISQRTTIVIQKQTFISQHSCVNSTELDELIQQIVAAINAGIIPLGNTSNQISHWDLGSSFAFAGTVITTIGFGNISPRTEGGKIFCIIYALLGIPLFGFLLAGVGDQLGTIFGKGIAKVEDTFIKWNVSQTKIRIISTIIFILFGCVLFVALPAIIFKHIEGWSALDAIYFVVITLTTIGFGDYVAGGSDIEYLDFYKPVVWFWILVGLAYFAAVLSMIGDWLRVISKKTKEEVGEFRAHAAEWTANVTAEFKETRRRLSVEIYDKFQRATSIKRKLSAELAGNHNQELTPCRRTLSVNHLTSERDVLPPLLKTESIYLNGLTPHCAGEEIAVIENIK

[8] = molecular target: Potassium channel subfamily K member 2 (Homo sapiens, UniProt O95069, W290A); experiment: Activation of recombinant human TREK1 W290A mutant expressed in HEK293T cells assessed as increase in K+ current amplitude by whole cell voltage clamp electrophysiological analysis; assay type: cell-based; summary of the method: as §2
Chain of Potassium channel subfamily K member 2 (Homo sapiens, UniProt O95069, W290A) (O95069 whole entry W290A): as the sequence (O95069 whole entry F149A) above, with A149F, W290A counted along it

[9] = molecular target: Potassium channel subfamily K member 2 (Homo sapiens, UniProt O95069, I293A); experiment: Activation of recombinant human TREK1 I293A mutant expressed in HEK293T cells assessed as increase in K+ current amplitude by whole cell voltage clamp electrophysiological analysis; assay type: cell-based; summary of the method: as §2
Chain of Potassium channel subfamily K member 2 (Homo sapiens, UniProt O95069, I293A) (O95069 whole entry I293A): as the sequence (O95069 whole entry F149A) above, with A149F, I293A counted along it

[10] = molecular target: T5, Potassium channel subfamily K member 2 (Rattus norvegicus) (UniProt Q920B6); experiment: Activation of TREK in depolarized Sprague-Dawley rat DRG neurons assessed as increase in K+ current amplitude at 10 uM by whole cell voltage clamp electrophysiological analysis relative to control
T5 sequence (whole entry): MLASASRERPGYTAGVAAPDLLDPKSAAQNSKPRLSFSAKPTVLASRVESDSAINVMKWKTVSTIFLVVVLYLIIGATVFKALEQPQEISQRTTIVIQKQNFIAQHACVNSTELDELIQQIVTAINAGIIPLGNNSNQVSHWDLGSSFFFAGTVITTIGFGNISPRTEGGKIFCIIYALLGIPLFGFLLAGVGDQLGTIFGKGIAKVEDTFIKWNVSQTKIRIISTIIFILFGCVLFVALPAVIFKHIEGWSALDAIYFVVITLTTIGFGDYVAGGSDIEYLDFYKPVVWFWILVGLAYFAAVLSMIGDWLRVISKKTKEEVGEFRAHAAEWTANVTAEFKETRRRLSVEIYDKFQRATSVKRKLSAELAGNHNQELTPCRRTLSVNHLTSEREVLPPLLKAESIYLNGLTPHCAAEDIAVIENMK

Question: With `Cc1ccc2nc(-c3ccc(NC(=O)[C@@H]4CC[C@H](C(=O)O)C4)cc3)sc2c1` as the compound, how does the Activity [1] read?
Answer: Dose-dependent effect

Question: And the EC50 [2]?
Answer: 12.8 µM

Question: What about the Activity [3] of the same compound?
Answer: inactive

Question: And the Activity [4]?
Answer: Active

Question: What about the Activity [5] of the same compound?
Answer: Active

Question: What about the Activity [6] of the same compound?
Answer: inactive

Question: And the EC50 [7]?
Answer: 22.4 µM

Question: What about the EC50 [8] of the same compound?
Answer: 3.91 µM

Question: And the EC50 [9]?
Answer: 7.98 µM

Question: What about the Activity [10] of the same compound?
Answer: 24%
